The values that follow come from ChEMBL document CHEMBL3351655, “Scaffold decoration at positions 5 and 8 of 1,2,4-triazolo[1,5-c]pyrimidines to explore the antagonist profiling on adenosine receptors: a preliminary structure-activity relationship study” (J Med Chem, 2014).

Experiment [1] addresses Adenosine receptors; A1 & A3 (Homo sapiens) (UniProt P30542+P0DMS8). Put plainly: Selectivity ratio of Ki for human adenosine A1 receptor expressed in CHO cells to Ki for human adenosine A3 receptor expressed in CHO cells. It is filed as cell-based.
Experiment [2] deals with CHO. Kind of experiment: Selectivity ratio of Ki for human adenosine A2A receptor expressed in CHO cells to Ki for human adenosine A3 receptor expressed in CHO cells. It is filed as cell-based.
The test system of experiment [3] is CHO. Put plainly: Selectivity ratio of Ki for human adenosine A1 receptor expressed in CHO cells to Ki for human adenosine A2A receptor expressed in CHO cells. Type of experiment: cell-based.
Another experiment concerns the target T1, Adenosine receptor A1 (Homo sapiens, UniProt P30542).
T1 sequence (P30542 whole entry): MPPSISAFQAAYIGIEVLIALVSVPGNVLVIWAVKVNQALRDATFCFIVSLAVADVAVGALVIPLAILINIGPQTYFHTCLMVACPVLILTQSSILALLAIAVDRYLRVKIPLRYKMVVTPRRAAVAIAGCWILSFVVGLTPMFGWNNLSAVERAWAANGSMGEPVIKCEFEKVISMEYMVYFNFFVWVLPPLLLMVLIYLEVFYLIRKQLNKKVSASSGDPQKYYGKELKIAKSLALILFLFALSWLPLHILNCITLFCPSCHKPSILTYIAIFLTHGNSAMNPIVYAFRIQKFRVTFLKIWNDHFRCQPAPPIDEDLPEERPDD
Kind of experiment: Displacement of [3H]CCPA from human adenosine A1 receptor expressed in CHO cells. It is filed as cell-based. A digest of the protocol:
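Stably transfected CHO cells were homogenised and spun at 1000g to remove nuclei and fragments. Membranes were then pelleted at 100 000g, resuspended in binding buffer, frozen in liquid nitrogen and stored. Radioligand was [³H]CCPA, with nonspecific binding defined by 1 mM theophylline.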
Background: Displacement assays read how much labelled ligand stays bound in the presence of the test substance.

Another experiment deals with Adenosine receptor A2a (Homo sapiens, UniProt P29274). Kind of experiment: Displacement of [3H]NECA from human adenosine A2A receptor expressed in CHO cells. Type of experiment: cell-based.
Sequence of Adenosine receptor A2a (P29274 whole entry): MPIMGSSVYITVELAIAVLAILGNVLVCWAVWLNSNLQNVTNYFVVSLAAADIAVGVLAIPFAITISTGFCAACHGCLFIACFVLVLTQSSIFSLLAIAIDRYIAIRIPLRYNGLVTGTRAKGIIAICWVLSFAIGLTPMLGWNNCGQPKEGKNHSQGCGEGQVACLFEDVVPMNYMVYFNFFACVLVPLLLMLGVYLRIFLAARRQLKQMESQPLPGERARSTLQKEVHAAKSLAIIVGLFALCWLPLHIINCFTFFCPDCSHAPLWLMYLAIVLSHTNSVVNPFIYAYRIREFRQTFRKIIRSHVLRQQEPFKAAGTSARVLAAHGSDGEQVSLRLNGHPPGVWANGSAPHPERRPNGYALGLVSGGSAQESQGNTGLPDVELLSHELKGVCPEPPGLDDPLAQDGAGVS
Another experiment has as its target T2, Adenosine receptor A3 (Homo sapiens, UniProt P0DMS8).
T2 sequence (P0DMS8 whole entry): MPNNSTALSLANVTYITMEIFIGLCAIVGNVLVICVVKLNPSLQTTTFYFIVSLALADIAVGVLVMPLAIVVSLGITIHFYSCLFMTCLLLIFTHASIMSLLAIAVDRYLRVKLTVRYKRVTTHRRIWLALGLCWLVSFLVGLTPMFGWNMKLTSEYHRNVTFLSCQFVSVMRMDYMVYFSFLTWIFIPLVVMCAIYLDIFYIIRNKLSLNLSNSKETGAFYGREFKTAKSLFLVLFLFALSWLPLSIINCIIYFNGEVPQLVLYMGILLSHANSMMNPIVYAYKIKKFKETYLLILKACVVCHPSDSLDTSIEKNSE
Kind of experiment: Displacement of [3H]NECA from human adenosine A3 receptor expressed in CHO cells. It is filed as cell-based. A digest of the protocol: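 Radioligand [³H]NECA was used on membranes from stably transfected CHO cells, prepared by a 1000g clearing spin then pelleting at 100 000g. Pellets were resuspended in binding buffer, frozen in liquid nitrogen and stored. Nonspecific binding was defined with 100 μM R-PIA.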

For the next experiment, the target named is T3, Adenosine receptor A2b (Homo sapiens, UniProt P29275).
T3 sequence (P29275 whole entry): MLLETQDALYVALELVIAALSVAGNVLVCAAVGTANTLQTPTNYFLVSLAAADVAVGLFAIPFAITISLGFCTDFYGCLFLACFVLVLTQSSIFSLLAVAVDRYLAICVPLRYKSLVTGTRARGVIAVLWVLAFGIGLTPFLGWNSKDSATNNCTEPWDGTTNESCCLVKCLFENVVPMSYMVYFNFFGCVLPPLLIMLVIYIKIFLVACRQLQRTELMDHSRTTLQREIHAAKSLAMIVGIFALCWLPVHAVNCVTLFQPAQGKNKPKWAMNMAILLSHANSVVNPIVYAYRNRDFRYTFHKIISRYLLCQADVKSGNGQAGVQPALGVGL
Kind of experiment: Antagonist activity at human adenosine A2B receptor expressed in CHO cells assessed as inhibition of NECA-stimulated adenylyl cyclase activity. Type of experiment: functional, cell-based. A digest of the protocol: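 Membranes from stably transfected CHO cells, made with a single high-speed centrifugation of the homogenate. Incubated 20 min with about 150 000 cpm [α-³²P]ATP, in a mixture without EGTA and NaCl. IC50 for concentration-dependent inhibition of NECA-stimulated adenylyl cyclase was fitted with the Hill equation and converted to Ki by Cheng–Prusoff.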

Where only a bound is given, the exact number is not on record here.

Consider `CCOC(=O)c1cnc(NCC(C)C)n2nc(-c3ccco3)nc12`, for which the Ratio Ki in experiment [1] is 1.87; with CHO [2], 1.82; in the experiment on CHO [3] it was 1.03. Further, the Ki (usually a dissociation constant, usually derived from enzyme kinetics or from competition with a known ligand) at Adenosine receptor A1 worked out at 45.6 nM; at Adenosine receptor A2a it was 44.4 nM; at Adenosine receptor A3 it was 24.4 nM; on Adenosine receptor A2b, 7150 nM.
Take `CCOC(=O)c1cnc(NOC)n2nc(-c3ccco3)nc12`: the Ratio Ki in experiment [1] turned out to be 5.47; in the experiment with CHO [2] it was 0.18; in the experiment with CHO [3], 31. Moreover, the Ki is 6510 nM at Adenosine receptor A1, 210 nM at Adenosine receptor A2a, 1190 nM at Adenosine receptor A3 and > 10000 nM at Adenosine receptor A2b.
Regarding `Cc1ccc(CNc2ncc(C(=O)O)c3nc(-c4ccco4)nn23)cc1`, the Ratio Ki was 3.63 in experiment [1], 1.58 in the experiment with CHO [2] and 2.29 with CHO [3]. Besides, the Ki is 2730 nM on Adenosine receptor A1, 1190 nM at Adenosine receptor A2a, 751 nM on Adenosine receptor A3 and > 10000 nM at Adenosine receptor A2b.
Take `CCCCCNc1ncc(C(=O)OCC)c2nc(-c3ccco3)nn12`: the Ratio Ki turned out to be 54.2 in experiment [1], 4.43 in the experiment with CHO [2] and 12.2 with CHO [3]. The Ki on Adenosine receptor A1 was 613 nM; on Adenosine receptor A2a, 50.1 nM; at Adenosine receptor A3, 11.3 nM; on Adenosine receptor A2b, > 10000 nM.
Take `COc1ccc(CNc2ncc(C(=O)NCCc3ccccc3)c3nc(-c4ccco4)nn23)cc1OC`: the Ratio Ki in experiment [1] is 4.39; in the experiment with CHO [2], 0.74; with CHO [3], 5.9. In addition, the Ki on Adenosine receptor A1 was 385 nM; on Adenosine receptor A2a, 65.2 nM; on Adenosine receptor A3 it was 87.7 nM; on Adenosine receptor A2b, > 30000 nM.
Regarding `O=C(Cc1ccccc1)Nc1ncc(C(=O)NCCc2ccccc2)c2nc(-c3ccco3)nn12`, the Ratio Ki in experiment [1] stood at 0.57; with CHO [2], 0.05; with CHO [3], 11.3. The Ki on Adenosine receptor A1 was 317 nM; at Adenosine receptor A2a it was 28.1 nM; at Adenosine receptor A3 it was 553 nM; at Adenosine receptor A2b, > 30000 nM.
On to `CNC(=O)c1cnc(N)n2nc(-c3ccco3)nc12`, for which the Ratio Ki in experiment [1] was determined as 0.22; with CHO [2], 0.02; in the experiment with CHO [3], 9. Also, the Ki is 135 nM at Adenosine receptor A1, 15 nM at Adenosine receptor A2a, 609 nM at Adenosine receptor A3 and 2030 nM at Adenosine receptor A2b.
Regarding `CCNc1ncc(C(=O)O)c2nc(-c3ccco3)nn12`, the Ratio Ki amounted to 24.8 in experiment [1], 7.67 in the experiment on CHO [2] and 3.23 in the experiment on CHO [3]. Moreover, the Ki on Adenosine receptor A1 is 11900 nM; at Adenosine receptor A2a, 3680 nM; on Adenosine receptor A3 it was 480 nM; on Adenosine receptor A2b, > 10000 nM.
For `CCOC(=O)c1cnc(NC2CCCC2)n2nc(-c3ccco3)nc12`, the figures for the Ratio Ki (in experiment [1]; in the experiment on CHO [2]; in the experiment on CHO [3]) were 0.98, 1.24 and 0.79, respectively. Further, the Ki at Adenosine receptor A1 came to 34.4 nM; on Adenosine receptor A2a it was 43.4 nM; at Adenosine receptor A3, 35 nM; on Adenosine receptor A2b, 4620 nM.
Turning to `O=C(Nc1ncc(C(=O)O)c2nc(-c3ccco3)nn12)NC1CCCCC1`, the Ratio Ki was > 1.68 in experiment [1], 0.42 in the experiment with CHO [2] and > 4.05 with CHO [3]. In addition, the Ki on Adenosine receptor A1 was > 100000 nM; at Adenosine receptor A2a, 24700 nM; on Adenosine receptor A3, 59400 nM; on Adenosine receptor A2b, > 30000 nM.
As for `CCOC(=O)c1cnc(NCc2ccc(OC)cc2)n2nc(-c3ccco3)nc12`, the figures for the Ratio Ki (in experiment [1]; in the experiment with CHO [2]; in the experiment with CHO [3]) were 21.7, 2.46 and 8.8, respectively. Also, the Ki at Adenosine receptor A1 was 1250 nM; at Adenosine receptor A2a, 142 nM; on Adenosine receptor A3, 57.6 nM; at Adenosine receptor A2b, 4810 nM.
Consider `CCOC(=O)c1cnc(SC)n2nc(-c3ccco3)nc12`, for which the Ratio Ki in experiment [1] came out at 2.17; in the experiment with CHO [2], 3.6; in the experiment on CHO [3], 0.6. For the same compound, the Ki on Adenosine receptor A1 was 5720 nM; on Adenosine receptor A2a it was 9500 nM; on Adenosine receptor A3 it was 2640 nM; on Adenosine receptor A2b it was > 30000 nM.
For `CCCCCNc1ncc(C(=O)O)c2nc(-c3ccco3)nn12`, the Ratio Ki was 0.39 in experiment [1], 1.02 in the experiment with CHO [2] and 0.39 in the experiment on CHO [3]. In addition, the Ki at Adenosine receptor A1 was 10400 nM; on Adenosine receptor A2a it was 26900 nM; at Adenosine receptor A3 it was 26300 nM; on Adenosine receptor A2b it was > 10000 nM.
Regarding `CCOC(=O)c1cnc(NC2CCCCC2)n2nc(-c3ccco3)nc12`, the Ratio Ki in experiment [1] was determined as 1.08; in the experiment with CHO [2] it was 0.45; in the experiment on CHO [3] it was 2.39. The Ki is 141 nM on Adenosine receptor A1, 58.9 nM at Adenosine receptor A2a, 131 nM at Adenosine receptor A3 and > 10000 nM at Adenosine receptor A2b.
With `O=C(Nc1ncc(C(=O)NCCc2ccccc2)c2nc(-c3ccco3)nn12)NC1CCCCC1`, the Ratio Ki is > 23.7 in experiment [1], 0.18 in the experiment with CHO [2] and > 129 in the experiment on CHO [3]. The Ki is > 100000 nM at Adenosine receptor A1, 773 nM on Adenosine receptor A2a, 4220 nM at Adenosine receptor A3 and > 30000 nM on Adenosine receptor A2b.
Take `CCOC(=O)c1cnc(NC(=O)Nc2ccccc2)n2nc(-c3ccco3)nc12`: the Ratio Ki in experiment [1] is 0.9; with CHO [2] it was 0.01; in the experiment with CHO [3], 66.8. The Ki amounted to 322 nM on Adenosine receptor A1, 4.82 nM on Adenosine receptor A2a, 357 nM on Adenosine receptor A3 and 1900 nM at Adenosine receptor A2b.
Turning to `O=C(O)c1cnc(NC2CCCC2)n2nc(-c3ccco3)nc12`, the values for the Ratio Ki (in experiment [1]; in the experiment with CHO [2]; with CHO [3]) were 0.21, 2.11 and 0.1, respectively. In addition, the Ki at Adenosine receptor A1 was 3790 nM; on Adenosine receptor A2a, 37300 nM; at Adenosine receptor A3, 17700 nM; on Adenosine receptor A2b it was > 10000 nM.
As to `CCCCC(CC)CNc1ncc(C(=O)OCC)c2nc(-c3ccco3)nn12` (centres undefined), the Ratio Ki in experiment [1] was 29.3; with CHO [2], 5.47; with CHO [3], 5.35. Besides, the Ki was 1150 nM at Adenosine receptor A1, 215 nM at Adenosine receptor A2a, 39.3 nM at Adenosine receptor A3 and > 10000 nM at Adenosine receptor A2b.
On to `O=C(O)c1cnc(NCc2ccc(C(F)(F)F)cc2)n2nc(-c3ccco3)nc12`, for which the Ratio Ki in experiment [1] was > 6.29; with CHO [2], 1.13; in the experiment on CHO [3] it was > 5.55. In addition, the Ki was > 100000 nM on Adenosine receptor A1, 18000 nM at Adenosine receptor A2a, 15900 nM on Adenosine receptor A3 and > 30000 nM on Adenosine receptor A2b.
Regarding `Nc1ncc(C(=O)NCCc2ccccc2)c2nc(-c3ccco3)nn12`, the values for the Ratio Ki (in experiment [1]; in the experiment on CHO [2]; in the experiment with CHO [3]) were 0.41, 0.08 and 5.14, respectively. The Ki on Adenosine receptor A1 came to 57.1 nM; on Adenosine receptor A2a, 11.1 nM; at Adenosine receptor A3, 140 nM; on Adenosine receptor A2b it was 5320 nM.
For `O=C(O)c1cnc(NC(c2ccccc2)c2ccccc2)n2nc(-c3ccco3)nc12`, the Ratio Ki in experiment [1] is 1.18; with CHO [2], > 48; with CHO [3] it was < 0.02. For the same compound, the Ki was 2450 nM at Adenosine receptor A1, > 100000 nM on Adenosine receptor A2a, 2070 nM on Adenosine receptor A3 and > 30000 nM on Adenosine receptor A2b.
Consider `CCOC(=O)c1cnc(NC2CCCCCC2)n2nc(-c3ccco3)nc12`, for which the results for the Ratio Ki (in experiment [1]; in the experiment on CHO [2]; in the experiment on CHO [3]) were 0.72, 0.73 and 0.98, respectively. Further, the Ki is 231 nM at Adenosine receptor A1, 235 nM on Adenosine receptor A2a, 321 nM on Adenosine receptor A3 and > 10000 nM at Adenosine receptor A2b.
